Laboratory results reported in ChEMBL document CHEMBL3352716 (ACS Med Chem Lett, 2014).

Legend:
[1] = Anticancer activity against human Bel7402 cells assessed as growth inhibition by MTT assay; assay type: functional, cell-based; settings: Bel-7402
In short: (§1)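 Toxicity compared on human normal liver L-02 cells and human liver cancer Bel-7402 cells run side by side. Survival curves by MTT after 72 h treatment. IC50 is the concentration inhibiting 50% of cell growth.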

[2] = system: MCF7; test: Antiproliferative activity against human MCF7 cells assessed as growth inhibition after 72 hrs by MTT assay; assay type: functional, cell-based; settings: MCF7, 72 h
In short: (§2)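 MTT proliferation assay on human K562 leukaemia, MCF-7 breast adenocarcinoma, Bel-7402 hepatocellular carcinoma and MGC-803 gastric cancer cells. Drug exposure 72 h. IC50 is the concentration inhibiting 50% of cell growth. Means ± SD, n = 3.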

[3] = system: Bel-7402; test: Selectivity index, ratio of IC50 for human L02 cells to ratio of IC50 for human Bel-7402 cells; assay type: functional
In short: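 Selectivity index is IC50 on normal L-02 liver cells divided by IC50 on Bel-7402 tumour cells. Both IC50 values come from MTT survival curves after 72 h exposure.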

[4] = system: MGC-803; test: Antiproliferative activity against human MGC803 cells assessed as growth inhibition after 72 hrs by MTT assay; assay type: functional, cell-based; settings: MGC-803, 72 h; in short: as §2
[5] = Cytotoxicity against human L02 cells by MTT assay; assay type: cell-based; in short: as §1
[6] = Antiproliferative activity against human Bel7402 cells assessed as growth inhibition after 72 hrs by MTT assay; assay type: functional, cell-based; settings: Bel-7402, 72 h; in short: as §2
[7] = system: K562; test: Antiproliferative activity against human K562 cells assessed as growth inhibition after 72 hrs by MTT assay; assay type: functional, cell-based; settings: K562, 72 h; in short: as §2
[8] = Anticancer activity against ABCG2-overexpressing human NCI-H460/MX20 cells by MTT assay; assay type: functional, cell-based
In short: (§3)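 MTT cytotoxicity run on paired parental and transporter-overexpressing lines: SW620 vs ABCB1-overexpressing SW620/AD300, and NCI-H460 vs ABCG2-overexpressing NCI-H460/MX20. IC50 is the concentration inhibiting 50% of cell growth. Concentrations tested up to 100 μM.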

[9] = system: NCI-H460; test: Anticancer activity against human NCI-H460 cells by MTT assay; assay type: functional, cell-based; in short: as §3
[10] = Anticancer activity against ABCB1-overexpressing human SW620/AD300 cells by MTT assay; assay type: functional, cell-based; settings: SW-620; in short: as §3
[11] = system: SW-620; test: Anticancer activity against human SW620 cells by MTT assay; assay type: functional, cell-based; in short: as §3

Structure (SMILES) | IC50 [1] [µM] | IC50 [2] [µM] | Ratio IC50 [3] | IC50 [4] [µM] | IC50 [5] [µM] | IC50 [6] [µM] | IC50 [7] [µM] | IC50 [8] [µM] | IC50 [9] [µM] | IC50 [10] [µM] | IC50 [11] [µM]
O=C(O)CCCc1ccc(N(CCCl)CCCl)cc1 [CHLORAMBUCIL] | 49.3 | 80.5 | 2.14 | 134 | 106 | 49.3 | 60.1 | – | – | – | –
C=C1C(=O)[C@]23[C@H](OC(=O)[C@H](Cc4ccc(N(CCCl)CCCl)cc4)NC=O)[C@H]1CC[C@H]2[C@@]12CO[C@@]3(O)[C@@H](O)[C@@H]1C(C)(C)CC[C@@H]2O | – | 14.6 | – | 7.1 | – | 3.84 | 7.03 | – | – | – | –
C=C1C(=O)[C@]23[C@H](OC(=O)CCCc4ccc(N(CCCl)CCCl)cc4)[C@H]1CC[C@H]2[C@@]12CO[C@@]3(O)[C@@H](O)[C@@H]1C(C)(C)CC[C@@H]2O | 1.43 | 1.32 | 6.73 | 2.02 | 9.62 | 1.43 | 2.28 | 7.26 | 4.81 | 2.28 | 2.7
N[C@@H](Cc1ccc(N(CCCl)CCCl)cc1)C(=O)O [MELPHALAN] | – | 19.6 | – | 36.9 | – | 24.8 | 33.4 | – | – | – | –
C=C1C(=O)[C@]23[C@H](OC(=O)CCC(=O)N[C@@H](Cc4ccc(N(CCCl)CCCl)cc4)C(=O)OC)[C@H]1CC[C@H]2[C@@]12CO[C@@]3(O)[C@@H](O)[C@@H]1C(C)(C)CC[C@@H]2O | – | 14.4 | – | 9.3 | – | 8.35 | 9.01 | > 100 | 28.4 | 14.9 | 14
C=C1C(=O)[C@]23[C@H](OC(=O)[C@H](Cc4ccc(N(CCCl)CCCl)cc4)NC(=O)OC(C)(C)C)[C@H]1CC[C@H]2[C@@]12CO[C@@]3(O)[C@@H](O)[C@@H]1C(C)(C)CC[C@@H]2O | – | 3.22 | – | 6.72 | – | 2.36 | 1.41 | – | – | – | –
C=C1C(=O)[C@]23[C@H](OC(=O)c4ccc(N(CCCl)CCCl)cc4)[C@H]1CC[C@H]2[C@@]12CO[C@@]3(O)[C@@H](O)[C@@H]1C(C)(C)CCC2=O | – | 0.67 | – | 1.6 | – | 0.9 | 1.17 | – | – | – | –
C=C1C(=O)[C@]23[C@H](OC(=O)CCCc4ccc(N(CCCl)CCCl)cc4)[C@H]1CC[C@H]2[C@@]12CO[C@@]3(O)[C@@H](O)[C@@H]1C(C)(C)CC[C@@H]2OC(C)=O | – | 0.79 | – | 2.25 | – | 1.37 | 1.1 | – | – | – | –
